ChEMBL document CHEMBL4390693, “New analogs of SYA013 as sigma-2 ligands with anticancer activity” (Bioorg Med Chem, 2019)

Key:
[1] = molecular target: Sigma non-opioid intracellular receptor 1 (Homo sapiens, UniProt Q99720); experiment: Displacement of [3H]-Pentazocine from sigma 1 receptor (unknown origin) expressed in HEK293T cell membranes
[2] = Displacement of [3H]-DTG from sigma 2 receptor (unknown origin) expressed in HEK293T cell membranes; set-up: species or system Homo sapiens
Homo sapiens = species: Homo sapiens; experiment: Selectivity index, ratio of Ki for displacement of [3H]-Pentazocine from sigma 1 receptor (unknown origin) expressed in HEK293T cell membranes to KI for displacement of [3H]-DTG from sigma 2 receptor (unknown origin) expressed in HEK293T cell membranes
Summary of the method: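 Sigma-1 and sigma-2 binding was run by the NIMH Psychoactive Drug Screening Program. pKi is the mean of three independent experiments, each done at least in triplicate. The index is the ratio of the two receptor Ki values.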

MDA-MB-231 [3] = experiment: Cytotoxicity against human MDA-MB-231 cells assessed as reduction in cell viability incubated for 48 hrs by resazurin reagent based fluorescent assay; type: functional; details: MDA-MB-231, 48 h
Summary of the method: (§1)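 Cells seeded at 20,000 per well, attached overnight in experimental medium with 5% FBS at 37 °C, then exposed to varying concentrations of σ2 ligands in 1:9 DMSO/acetone (cisplatin in 0.9% saline) for 24, 48 or 72 h, with re-dosing every 24 h. Matched vehicle controls. Read-out is 0.02% resazurin for 2-3 h, fluorescence ex 560/em 590 nm, viability as % of control. IC50 from non-linear regression of log concentration.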

A549 = experiment: Cytotoxicity against human A549 cells assessed as reduction in cell viability resazurin reagent based fluorescent assay; type: functional; summary of the method: as §1
MIA PaCa-2 = experiment: Cytotoxicity against human MIAPaCa2 cells assessed as reduction in cell viability resazurin reagent based fluorescent assay; type: functional; summary of the method: as §1
PANC-1 = experiment: Cytotoxicity against human PANC1 cells assessed as reduction in cell viability resazurin reagent based fluorescent assay; type: functional; summary of the method: as §1
MDA-MB-231 [4] = experiment: Cytotoxicity against human MDA-MB-231 cells assessed as reduction in cell viability incubated for 24 hrs by resazurin reagent based fluorescent assay; type: functional; details: MDA-MB-231, 24 h; summary of the method: as §1
MDA-MB-231 [5] = experiment: Cytotoxicity against human MDA-MB-231 cells assessed as reduction in cell viability incubated for 72 hrs by resazurin reagent based fluorescent assay; type: functional; details: MDA-MB-231, 72 h; summary of the method: as §1
MDA-MB-468 = experiment: Cytotoxicity against human MDA-MB-468 cells assessed as reduction in cell viability resazurin reagent based fluorescent assay; type: functional; summary of the method: as §1
MCF-10A = experiment: Cytotoxicity against human MCF10A cells assessed as reduction in cell viability resazurin reagent based fluorescent assay; summary of the method: as §1
PC-3 = experiment: Cytotoxicity against human PC3 cells assessed as reduction in cell viability resazurin reagent based fluorescent assay; type: functional; summary of the method: as §1
HEK293 = experiment: Cytotoxicity against HEK293 cells assessed as reduction in cell viability incubated for 72 hrs by resazurin reagent based fluorescent assay; details: Homo sapiens, HEK293, 72 h; summary of the method: as §1

Chain of Sigma non-opioid intracellular receptor 1 (Q99720 whole entry): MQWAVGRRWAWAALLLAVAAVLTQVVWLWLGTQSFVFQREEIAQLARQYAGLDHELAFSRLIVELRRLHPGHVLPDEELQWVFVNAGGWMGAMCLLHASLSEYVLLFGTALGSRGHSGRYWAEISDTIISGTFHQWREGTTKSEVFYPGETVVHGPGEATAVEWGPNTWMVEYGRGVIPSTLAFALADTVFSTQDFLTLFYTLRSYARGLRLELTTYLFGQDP

| SMILES | Ki [1] | Ki [2] | pKi [2] | Ratio Ki (Homo sapiens) | IC50 (MDA-MB-231 [3]) | IC50 (A549) | IC50 (MIA PaCa-2) | IC50 (PANC-1) | IC50 (MDA-MB-231 [4]) | IC50 (MDA-MB-231 [5]) | IC50 (MDA-MB-468) | IC50 (MCF-10A) | IC50 (PC-3) | IC50 (HEK293) |
| --- | --- | --- | --- | --- | --- | --- | --- | --- | --- | --- | --- | --- | --- | --- |
| O=C1c2ccc(Cl)cc2CC1CCN1CCCN(c2ccc(Cl)cc2)CC1 (stereo not drawn) | 0.026 µM | 0.019 µM | 7.72 | 1.4 |  |  |  |  |  |  |  |  |  |  |
| O=C1c2ccc(F)cc2CC1CCN1CCCN(c2ccc(Cl)cn2)CC1 (stereo not drawn) | 0.016 µM | 0.0007 µM | 9.13 | 22.9 | 58 µM | 52 µM | 42 µM | 51 µM |  |  |  |  |  |  |
| O=C1c2ccccc2CC1CCN1CCCN(c2ccc(Cl)cc2)CC1 (stereo not drawn) | 0.021 µM | 0.0044 µM |  | 4.8 |  |  |  |  |  |  |  |  |  |  |
| O=C1c2ccc(Cl)cc2CC1CCN1CCN(c2ccc(Cl)cc2)CC1 (stereo not drawn) | 0.021 µM | 0.018 µM | 7.74 | 1.2 |  |  |  |  |  |  |  |  |  |  |
| O/N=C1/c2ccc(F)cc2CC1CCN1CCCN(c2ccc(Cl)cc2)CC1 (stereo not drawn) | 0.277 µM | 0.407 µM | 6.4 | 0.7 | 8 µM | > 200 µM | 10 µM | 76 µM |  |  |  |  |  |  |
| O=C1C(CCN2CCCN(c3ccc(Cl)cc3)CC2)=Cc2cc(F)ccc21 | 0.078 µM | 0.02 µM | 7.7 | 3.9 |  |  |  |  |  |  |  |  |  |  |
| O=C(CCCN1CCCN(c2ccc(Cl)cc2)CC1)c1ccc(F)cc1 |  |  |  |  | 18 µM | 6.2 µM | 2 µM | 0.4 µM | 36 µM | 15 µM | 5 µM | 22 µM | 8.2 µM |  |
| Fc1ccc2c(c1)CC(CCN1CCCN(c3ccccn3)CC1)C2 (stereo not drawn) | 0.022 µM | 0.0014 µM | 8.85 | 15.7 |  |  |  |  |  |  |  |  |  |  |
| O=C1c2ccc(F)cc2CC1CCN1CCCN(c2ccc(Cl)cc2)CC1 (stereo not drawn) | 0.063 µM | 0.0006 µM | 9.22 | 105 | 23.5 µM |  |  |  | 33.6 µM | 20.1 µM |  |  |  | 41.3 µM |
| O/N=C(\CCCN1CCCN(c2ccc(Cl)cc2)CC1)c1ccc(F)cc1 | 0.0051 µM | 0.0035 µM | 8.46 | 1.5 | 8 µM | 5.8 µM | 1.5 µM | 0.14 µM | 17 µM | 7 µM | 4 µM | 20 µM | 6.9 µM |  |
| O=C1C(CCN2CCCN(c3ccc(Cl)cc3)CC2)=Cc2cc(Cl)ccc21 | 0.0049 µM | 0.013 µM | 7.9 | 0.4 |  |  |  |  |  |  |  |  |  |  |
| O=C1c2ccc(F)cc2CC1CCN1CCCN(c2ccccn2)CC1 (stereo not drawn) | 0.044 µM | 0.0018 µM | 8.75 | 24.4 |  |  |  |  |  |  |  |  |  |  |
